Assay outcomes (PubChem)
Most compounds without a hit are left out; they make up all but 6.3% or so of the library.
M1 ag: M1 muscarinic receptor agonism. CHO-M1 cells, Fluo-4 calcium fluorescence, agonist mode; stronger effect = higher value. 64,000 compounds, 3% hits. B-score at 10 µM. AID 626;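 active = fluorescence rise, raw or as B-score row- and column-corrected plate score, outside the 99.7% band of its plate's samples, either direction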
RORA act: RORA (human) activation; P35398; CHO-K1 Gal4-RORA LBD luciferase reporter, luminescence; percent increase over mock-subtracted basal signal; activation, % at 10 µM; 65,000 compounds, 1.5% hits; AID 560;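 active = activation above the mean of all tested compounds plus 3 SD, cut at about 49% in these data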;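 also: 0% = DMSO-treated RORA cells and 100% = added signal equal to DMSO minus mock-transfected cells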
Target sequence (P35398 whole entry, looked up, the tested form may be a part): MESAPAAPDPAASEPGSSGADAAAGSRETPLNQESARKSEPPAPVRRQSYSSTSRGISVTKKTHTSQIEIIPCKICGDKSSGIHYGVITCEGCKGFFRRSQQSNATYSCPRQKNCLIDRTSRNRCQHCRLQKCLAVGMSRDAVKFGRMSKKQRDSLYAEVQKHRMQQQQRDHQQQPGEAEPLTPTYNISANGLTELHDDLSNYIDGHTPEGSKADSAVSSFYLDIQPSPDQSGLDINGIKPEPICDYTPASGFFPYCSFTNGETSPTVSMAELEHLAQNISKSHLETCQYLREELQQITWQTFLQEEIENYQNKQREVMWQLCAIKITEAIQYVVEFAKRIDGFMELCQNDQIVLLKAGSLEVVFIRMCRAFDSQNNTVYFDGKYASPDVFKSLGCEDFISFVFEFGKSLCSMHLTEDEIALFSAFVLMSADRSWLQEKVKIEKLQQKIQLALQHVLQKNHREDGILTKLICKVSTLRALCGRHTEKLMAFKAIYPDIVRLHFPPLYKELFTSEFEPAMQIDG
M1 antagonist: antagonists of rat M1 muscarinic receptor; P08482; CHO-M1 cells, Fluo-4 calcium, ACh EC80 antagonist mode; stronger effect = lower value; B-score at 10 µM; 64,000 compounds, 3.4% hits; AID 628;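 active = calcium fluorescence response, raw or row-and-column corrected B-score, differing from the plate sample mean either way at a set confidence level, mostly lower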
MT1-MMP txn act: MT1-MMP promoter transcription activation; HT1080 MT1-MMP promoter luciferase reporter, luminescence, overnight; stronger effect = higher value; activation factor at 10 µM; 86,000 compounds, 0.16% hits;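 active = activation factor of at least 2 for MT1-MMP transcription at 10 µM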
SF-1 act: activators of human nuclear receptor SF-1 | activation, % at 10 µM | Q13285 | AID 522 | 65,000 compounds, 1.9% hits | CHO-K1 Gal4-SF-1 LBD luciferase reporter; % increase over DMSO SF-1-specific signal;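 active = activation above the mean activation of all tested compounds plus 3 SD, cut at about 50% in these data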
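Test system: CHO-K1 cells with Gal4–hSF-1 LBD chimera plus Gal4-driven luciferase; Input: 4,000 cells/well; Compound: 10 µM only; Times: 20 h compound treatment, 37 °C; Measured by: steady-glow luciferase luminescence, read after 15 min reagent incubation; Measure: percent activation versus DMSO; Control set: DMSO and mock-transfected background; Replicates: one test per compound.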
An asterisk follows results filed as active; x = no result shown.

SMILES	M1 ag	RORA act	M1 antagonist	MT1-MMP txn act	SF-1 act
O=C(Cc1ccccc1)Nc1nc2ccccc2s1	x	x	x	2*	x
Cc1cc(C)cc(-n2nnc(C(=O)NCc3ccccc3)c2N)c1	2	5	0.048	1.1	32
CCOc1cc(N2CCOCC2)c(OCC)cc1NS(=O)(=O)c1ccc(Cl)s1	0.12	79*	-1.1	0.5	19
c1ccc2c(c1)oc1c(Nc3ccc4c(c3)OCO4)ncnc12	0.5	83*	0.19	1.5	92*
c1ccc(-c2nc3nonc3nc2-c2ccccc2)cc1	-0.33	-39	-1.9	0.8	-26
CCSc1nnc(-c2cccnc2)n1-c1ccc(Cl)c(C)c1	x	x	x	1	x
COc1ccccc1-c1ccc(NC2CCCC2)nn1	x	x	x	2.1*	x
Nc1nc(-c2ccc3c(c2)OCCO3)cs1	-0.3	50*	0.061	1.7	64*
COCC(=O)NC1CCN(C(=O)Nc2ccc(Br)cc2)CC1	-0.15	-12	-1.4	1.1	9
COCCCNc1oc(-c2ccccc2F)nc1C#N	0.0046	39	0.00098	1.3	57*
Oc1ccc(-n2cnnn2)cc1	x	x	x	1.1	x
COC(=O)c1cccc(NC(=O)c2cc3sccc3n2C)c1	1.7	45	0.097	1.4	67*
CC(C)CN(CC(C)C)C(=O)Cc1coc2ccc3ccccc3c12	x	x	x	1.2	x
COC(=O)c1ccc(Oc2cc(C)nc(SC)n2)cc1	0.19	58*	0.15	0.6	71*
Cc1cccc(-n2ncc3c(NCc4ccccc4)ncnc32)c1	-0.45	78*	-1.5	x	82*
COCc1nc(-c2ccc(-c3ccccc3)nc2OC)no1	-0.25	72*	-0.25	1.9	32
COc1ccc(OC)c(NC(=O)C(CC(=O)O)NCc2ccco2)c1 (configuration not stated)	-0.38	-25	0.064	1	-1
O=C(NC1CCCC1)c1cccc(S(=O)(=O)N2CCCCC2)c1	-0.59	-12	-0.38	1.1	-1
CCn1c(Cn2nnc(-c3ccccc3)n2)nnc1SCC(=O)Nc1ccc(C(C)=O)cc1	x	60*	x	1.6	-2
Clc1ccc(Cn2ncc3c(NCCN4CCOCC4)ncnc32)cc1	-1.3	-5	0	1.2	-2
O=c1oc2ccccc2n1CSc1nc2ccccc2s1	0.11	66*	-0.11	2.1*	52*
CCn1c(CNc2ccc(Cl)cc2)nnc1SCC(=O)OC1CCCCC1	x	x	x	1.3	x
CCOC(=O)c1cc(-c2ccc(F)cc2)n(CC(=O)Nc2nccs2)c1C	-0.4	-3	0.0063	1.1	-2
Nc1cc(Cl)ccc1N1CCOCC1	-0.061	-7	-1.3	1.1	20
CN(C)S(=O)(=O)c1ccc2nc(NC(=O)c3cccs3)sc2c1	x	x	x	1.5	x
SMILES	M1 ag	RORA act	M1 antagonist	MT1-MMP txn act	SF-1 act
O=C(Nc1cnc2ccccc2c1)N1CCCCC1	0.92	72*	0.75	1	33
CCC(=O)Nc1nn(C)c2nc3c(C)cccc3cc12	0.64	-7	1.1	1	6
Clc1ccc2oc(-c3ccccn3)nc2c1	0.44	34	0.032	1.3	59*
Cn1c(CO)nc2cc(N)ccc21	-0.3	-10	0.57	1.2	16
CCC(Sc1nc(C)cc(C)n1)C(=O)Nc1ccc(Cl)cn1 (configuration not stated)	x	x	x	2*	x
CCOc1ccccc1NC(=O)C1CC2CCCC(C1)C2=O (configuration not stated)	0.27	-12	-0.051	1.1	5
COc1cccc(C(=O)CSc2nnnn2C)c1	-0.54	-2	-0.34	1.2	-6
Nc1c(C(=O)NCCN2CCOCC2)c2nc3ccccc3nc2n1-c1ccc2c(c1)OCO2	-0.14	55*	0.0078	0.9	-7
O=C(NC1=NCCS1)C1Cc2ccccc2CN1C(=O)c1ccccc1 (configuration not stated)	0.24	10	-0.51	1.4	15
COC(=O)c1c(-c2ccncc2)csc1NC(=O)c1ccoc1C	-0.37	48	0.57	1.4	64*
CN(CCOC(=O)C1c2ccccc2Oc2ccccc21)C(C)(C)C	x	x	x	1.1	x
CC1CCN(C(=O)c2ccc(NC(=O)C3CCCO3)cc2)CC1 (configuration not stated)	0	-12	-0.16	1.1	6
CCCCCc1c(C)nc(N2CCc3ccccc32)[nH]c1=O	-0.75	5	1.5*	1	1
c1csc(-c2csc(-c3cccs3)n2)c1	-0.00053	30	0.26	1.4	63*
Cc1ccc(C(=O)Nc2ccc3cn[nH]c3c2)cc1S(=O)(=O)N1CCCCC1	x	x	x	2.1*	x
Nc1c(C(=O)NCCN2CCOCC2)c2nc3ccccc3nc2n1-c1ccccc1	0.66	-15	0.056	1	6
COc1ccccc1N1CCN(CC(O)COc2cccc3ccccc23)CC1 (configuration not stated)	0.015	-27	-0.94	0.9	-44
COc1ccc(C(=O)NCCc2nnc(SCC(=O)Nc3ccccc3C(C)C)n2C)cc1	x	x	x	1.1	x
COc1ccccc1NC(=O)Nc1nnc(C(C)C)s1	0.4	44	1.5	1.5	53*
CN(C)/C=N/c1ncnc2c1cnn2-c1ccc(C(F)(F)F)cn1	-0.21	-2	0.29	1.9	82*
Brc1cccc(-c2nnc(-c3ccccc3)o2)c1	-0.18	39	0.0071	1.3	60*
c1ccc(CCNc2ncnc3c2cnn3-c2ccccc2)cc1	1.2	56*	0	1.6	14
COC(=O)c1cc(OC)c(OC)cc1NC(=O)Nc1ccc(OC)cc1OC	0.77	-22	0	1.1	-3
Cc1cc(C(=O)CN2C(=O)c3ccccc3C2=O)c(C)n1C1CC1	0.13	14	0.41	1.3	56*
CCOCCCn1c(=N)c(C(=O)Nc2cc(C)on2)cc2c(=O)n3ccccc3nc21	5.9*	-19	-0.18	1.1	-16
SMILES	M1 ag	RORA act	M1 antagonist	MT1-MMP txn act	SF-1 act
CC(=O)c1ccc(OCC(C)C)c(CN2CCCCC2)c1	-0.55	-2	-2	1.1	14
CN(C)/C=N/c1cc(=O)n(C)c(=O)n1Cc1ccccc1	x	x	x	1	x
CC1CCN(C(=O)CSc2ccc3nnc(-c4ccccc4)n3n2)CC1	-0.23	-8	1.8	1.1	-8
Cc1cc(C)c(C#N)c(SCC2COc3ccccc3O2)n1 (configuration not stated)	-0.67	-5	0.19	1.1	-24
Cc1cc(C)n2nc(SCC3COc4ccccc4O3)nc2n1 (configuration not stated)	-0.027	29	0.69	1.4	55*
O=C(COc1ccc(F)cc1)Nc1nccs1	-0.19	102*	-0.011	1	42
CCCc1cc(C(N)=O)c(NC(=O)c2ccco2)s1	-0.008	59*	-1.2	1.5	60*
Cc1cccc(-n2ncc3c(NCc4ccco4)ncnc32)c1	0.45	72*	0.059	1.9	93*
